The source of these data is ChEMBL document CHEMBL3853325, “Identification of Inhibitors for the DEDDh Family of Exonucleases and a Unique Inhibition Mechanism by Crystal Structure Analysis of CRN-4 Bound with 2-Morpholin-4-ylethanesulfonate (MES)” (J Med Chem, 2016).

The target of experiment [1] is T1, 3'-5' exonuclease crn-4 (Caenorhabditis elegans) (UniProt Q10905).
T1 sequence (whole entry): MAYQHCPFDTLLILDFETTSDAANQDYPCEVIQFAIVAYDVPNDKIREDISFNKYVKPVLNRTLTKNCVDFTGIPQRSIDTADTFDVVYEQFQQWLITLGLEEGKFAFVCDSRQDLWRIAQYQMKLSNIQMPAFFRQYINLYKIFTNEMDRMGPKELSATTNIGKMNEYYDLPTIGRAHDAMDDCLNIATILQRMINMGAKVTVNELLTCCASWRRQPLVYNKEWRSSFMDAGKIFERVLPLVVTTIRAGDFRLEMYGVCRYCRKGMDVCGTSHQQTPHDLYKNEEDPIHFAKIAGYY
Description: (§1) Inhibition of 5'-[gamma-32P]ATP-labelled 11-nucleotide ssRNA binding to Caenorhabditis elegans GST-tagged CRN-4 expressed in Escherichia coli BL21 (DE3) pLysS at 1 mM preincubated for 10 mins followed by substrate addition measured after 20 mins by TBE gel electrophoresis mobility shift assay. The essentials: (§2)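 Gel-shift assay. Inhibitor was mixed with protein (CRN-4 or RNase T) for 10 min at room temperature, then 20 nM 5′-32P-labelled 11-nt substrate was added (RNA for CRN-4, DNA for RNase T). Buffer: 50 mM Tris-HCl pH 7.0, 120 mM NaCl, 10 mM EGTA, 40 mM EDTA, ±10% DMSO, 20 min at room temperature. Complexes were resolved on 20% TBE gels and read by phosphorimaging.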

The test system of experiment [2] is Mammarenavirus lassaense. Description: Inhibition of Lassa virus N-terminal His-tagged NP exonuclease domain (342 to 569 residues) expressed in Escherichia coli Tuner (DE3) using FAM-labeled 20-nucleotide ssRNA preincubated for 10 mins followed by substrate addition measured after 60 mins by PAGE based […]. The essentials: (§3)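 Purified NP exonuclease domain (2 μM), alone or with inhibitor, was incubated with 1 μM 5′-FAM-labelled RNA (20-nt ssRNA or stem-loop with 4-nt 3′ overhang). Buffer: 120 mM NaCl, 2 mM MgCl2, 20 mM Tris-HCl pH 7.0, ±10% DMSO, room temperature, 60 min. Products were run on 20% denaturing gels under UV. Cleavage was quantified across inhibitor concentrations to calculate IC50.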

The target of experiment [3] is T2, Ribonuclease T (Escherichia coli (strain K12)) (UniProt P30014).
T2 sequence (whole entry): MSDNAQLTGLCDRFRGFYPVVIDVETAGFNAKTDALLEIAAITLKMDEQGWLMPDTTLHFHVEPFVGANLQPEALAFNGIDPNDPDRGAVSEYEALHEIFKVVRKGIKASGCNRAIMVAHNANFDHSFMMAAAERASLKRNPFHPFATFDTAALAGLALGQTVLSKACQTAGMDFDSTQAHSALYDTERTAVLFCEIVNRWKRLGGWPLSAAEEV
The experiment can be described thus: (§4) Inhibition of N-terminal His-tagged recombinant Escherichia coli K-12 RNase T exonuclease activity expressed in Escherichia coli BL21-CodonPlus(DE3)-RIPL preincubated for 10 mins followed by [gamma-32P]ATP labelled 11-nucleotide ssDNA substrate addition for 40 mins by PAGE based autoradiography.

Experiment [4] addresses T1, 3'-5' exonuclease crn-4 (Caenorhabditis elegans). Description: (§5) Inhibition of GST-tagged Caenorhabditis elegans CRN-4 exonuclease activity expressed in Escherichia coli BL21 (DE3) pLysS preincubated for 10 mins followed by [gamma-32P]ATP labelled 11-nucleotide ssRNA substrate addition for 30 mins by PAGE based autoradiography.
Experiment [5] relates to Mammarenavirus lassaense. The experiment can be described thus: (§6) Inhibition of Lassa virus N-terminal His-tagged NP exonuclease domain (342 to 569 residues) expressed in Escherichia coli Tuner (DE3) using 3'-overhang 4-nucleotide stem-loop RNA preincubated for 10 mins followed by substrate addition measured after 60 mins by PAGE based […]. The essentials: as §3

For experiment [6], the system named is Geobacillus phage GBSV1. Description: Inhibition of recombinant GST-fused Geobacillus phage GBSV1-NSN expressed in Escherichia coli BL21 (DE3) at 10 mM using RNA/DNA as substrate after 15 mins by spectrophotometry relative to control.
In experiment [7] the target is 3'-5' exonuclease crn-4 (Caenorhabditis elegans) (UniProt Q10905). The experiment is described as §1. The essentials:
as §2
This is another data set of the same source.

Experiment [8] has as its target Ribonuclease T (Escherichia coli (strain K12)) (UniProt P30014). The description is as §4. The source holds these as a separate data set.
For experiment [9] the target is unchanged. The experiment can be described thus: (§7) Inhibition of 5'-[gamma-32P]ATP-labelled 11-nucleotide ssDNA binding to recombinant Escherichia coli K-12 N-terminal His-tagged RNase T expressed in Escherichia coli BL21-CodonPlus(DE3)-RIPL at 1 mM preincubated for 10 mins followed by substrate addition measured after 20 mins by TBE gel electrophoresis mobility shift assay. The essentials: as §2

Experiment [10] deals with 3'-5' exonuclease crn-4 (Caenorhabditis elegans) (UniProt Q10905). Described as §5. The source holds these as a separate data set.
Experiment [11] in a line: as §6. Further details: species or system Mammarenavirus lassaense. The essentials: as §3
Experiment [12] addresses T2, Ribonuclease T (Escherichia coli (strain K12)). The description is as §7. The essentials:
as §2
The source holds these as a separate data set.

Active and inactive are the calls of the source. No cut-off for these calls is given here. Bounds are passed on as bounds.

Take `O=C(N[C@H](CC1CCCCC1)C(=O)O)OCC1c2ccccc2-c2ccccc21`: the inhibition result in [1] is “Active”. The INH in experiment [2], in experiment [3], in experiment [4] and in experiment [5] was 1 mM each time.
For `O=C(O)CC(O)(CC(=O)O)C(=O)O`, in experiment [6], the inhibition was 40%. The INH in [2] is 1 mM; in [3] it was 1 mM; in experiment [4] it was > 1 mM; in [5] it was 1 mM.
For the molecule `O=C(O)c1ccc(Nc2nc(Cl)nc(Cl)n2)cc1-c1c2ccc(=O)cc-2oc2cc(O)ccc12`, the INH in [2], in [3], in [4] and in experiment [5] was 1 mM each time.
p-Chloromercuribenzenesulfonate: the inhibition entry in experiment [7] and in [9] was “Active” in each case. In addition, the INH is 1 mM in experiment [2], 0.01 mM in [8], 0.01 mM in experiment [10] and 1 mM in experiment [5].
On to `O=C(O)c1cc2cccc([N+](=O)[O-])c2[nH]1`, for which the INH in experiment [2] was 1 mM; in experiment [3], 1 mM; in [4], > 1 mM; in [5] it was 1 mM.
As for `O=S(=O)(O)c1cc(O)c2c(O)c(/N=N/c3cccc4ccccc34)c(S(=O)(=O)O)cc2c1`, the inhibition entry in experiment [1] is “Active”. Further, the INH in experiment [2] amounted to 0.1 mM; in experiment [3], 0.1 mM; in experiment [4] it was 0.01 mM; in [5] it was 0.1 mM. Also, the inhibition result in experiment [5] was “Dose-dependent effect”. The half-maximal inhibitory concentration (IC50) in [11] amounted to 66.2 µM.
Consider `O=C(O)C1=CC(=C(c2ccc(O)c(C(=O)O)c2)c2ccc(O)c(C(=O)O)c2)C=CC1=O` [AURINTRICARBOXYLIC ACID], for which the inhibition entry in [1] and in experiment [12] was “Active” in each case. The INH in experiment [2] was determined as 0.01 mM; in [3] it was 0.01 mM; in [4], 0.1 mM; in [5], 0.01 mM. For the same molecule, the inhibition result in experiment [5] was “Dose-dependent effect”. For the same molecule, the IC50 in experiment [11] was determined as 6.8 µM.
As for `O=C(O)c1cc(SSc2ccc([N+](=O)[O-])c(C(=O)O)c2)ccc1[N+](=O)[O-]`, the inhibition entry in experiment [1] and in [12] was “Active” throughout. The INH in experiment [2] stood at 1 mM; in [3] it was 0.1 mM; in experiment [4], 0.1 mM; in experiment [5], 1 mM.

By inhibition is commonly meant how much of the control response was suppressed. By IC50 is commonly meant the midpoint of a concentration-inhibition curve. Lower therefore signals greater potency.
